Values after ≈ are worked out from the molar mass of the structure shown. Blank lines part the entries; values can stand above or below the molecule they belong to. Active and inactive are the calls of the source. No cut-off for these calls is given here.
Assays:
Candida albicans [1] = experiment: Antimicrobial activity against Candida albicans ATCC 90028 incubated for 24 hrs by microdilution assay; format: functional
Outline: (§1)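 Two-fold serial dilutions of test solutions made in Mueller Hinton broth and inoculated. Incubated at 37°C for 24 h. MIC taken as the lowest concentration with no growth. Ciprofloxacin is the antibacterial reference, fluconazole the antifungal one, and DMSO the blank.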

HepG2 = experiment: Cytotoxicity against human HepG2 cells assessed as cell growth inhibition incubated for 72 hrs by MTT assay; format: functional, cell-based; settings: HepG2, 72 h
Outline: (§2)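 Cells grown in RPMI-1640 with 10% FBS and seeded at 5×10^3 per well. After 24 h, serial concentrations given for 72 h at 37°C, 5% CO2. Then 5 mg/mL MTT stock added for 3 h, formazan dissolved in DMSO, A570 read. IC50 calculated from the curves.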

Enterococcus faecalis = experiment: Antimicrobial activity against Enterococcus faecalis ATCC 29212 incubated for 24 hrs by agar well diffusion assay; format: functional
Outline: (§3)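 Nutrient agar spread with 100 µL inoculum: bacteria at 1×10^8 CFU/mL, fungi at 1×10^6 CFU/mL. 10 mm wells loaded with 100 µL of compound in DMSO (final 1 mg/mL). Bacteria incubated 24 h at 37 °C, fungi 48 h at 28 °C. Inhibition zones measured in mm. Ciprofloxacin and fluconazole standards at 1 mg/mL, DMSO negative control.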

Escherichia coli [2] = experiment: Antimicrobial activity against Escherichia coli ATCC 25922 incubated for 24 hrs by agar well diffusion assay; format: functional; outline: as §3
[3] = Selectivity index, ratio of IC50 for human WI38 cells to IC50 for human MCF7 cells; format: toxicity; settings: WI38 cells versus MCF7 cells, read-out: Ratio IC50
Outline: (§4)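 SI calculated as IC50 on normal Wi-38 fibroblasts divided by IC50 on the cancer cell line. Both came from 72 h MTT assays.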

[4] = Selectivity index, ratio of IC50 for human WI38 cells to IC50 for mouse NFS60 cells; outline: as §4
Staphylococcus aureus [5] = experiment: Antimicrobial activity against Staphylococcus aureus ATCC 25923 incubated for 24 hrs by microdilution assay; format: functional; outline: as §1
MCF7 [6] = experiment: Cytotoxicity against human MCF7 cells assessed as cell growth inhibition incubated for 72 hrs by MTT assay; format: functional, cell-based; settings: MCF7, 72 h; outline: as §2
Escherichia coli [7] = experiment: Antimicrobial activity against Escherichia coli ATCC 25922 incubated for 24 hrs by microdilution assay; format: functional; settings: ATCC 25922, 24 h; outline: as §1
Pseudomonas aeruginosa = experiment: Antimicrobial activity against Pseudomonas aeruginosa ATCC 27853 incubated for 24 hrs by agar well diffusion assay; format: functional; outline: as §3
Staphylococcus aureus [8] = experiment: Antimicrobial activity against Staphylococcus aureus ATCC 25923 incubated for 24 hrs by agar well diffusion assay; format: functional; outline: as §3
Candida albicans [9] = experiment: Antimicrobial activity against Candida albicans ATCC 90028 incubated for 48 hrs by agar well diffusion assay; format: functional; outline: as §3
NFS-60 = experiment: Cytotoxicity against mouse NFS60 cells assessed as cell growth inhibition incubated for 72 hrs by MTT assay; format: functional, cell-based; settings: NFS-60, 72 h; outline: as §2
WI-38 = experiment: Cytotoxicity against human WI38 cells assessed as cell growth inhibition incubated for 72 hrs by MTT assay; format: cell-based; settings: for IC50: Homo sapiens, WI-38, 72 h; for EC100: human, wi-38, 72 h
Outline: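 Wi-38 fibroblasts grown in DMEM with 10% FBS and seeded at 5×10^3 per well. Attachment 24 h, then serial concentrations for 72 h at 37°C, 5% CO2. MTT stock (5 mg/mL) added for 3 h at 37°C, DMSO solubilization, absorbance at 570 nm. IC50 estimated.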

[10] = Selectivity index, ratio of IC50 for human WI38 cells to IC50 for human HepG2 cells; format: toxicity; settings: WI38 cells versus HepG2 cells, read-out: Ratio IC50; outline: as §4
MCF7 [11] = experiment: Potency index, ratio of doxorubicin IC50 to test compound IC50 against human MCF7 cells; format: functional

MIC (Candida albicans [1]): inactive
MIC (Staphylococcus aureus [5]): inactive
MIC (Escherichia coli [7]): 2400 µM (≈ 1020 µg/mL)
Structure (SMILES): CC(=O)Oc1ccccc1C(=O)OC1(C(=O)Nc2ccc([N+](=O)[O-])cc2)CCCCC1
IC50 (HepG2): 17.7 nM
diameter of the inhibition zone (DIZ) (Enterococcus faecalis): inactive
diameter of the inhibition zone (DIZ) (Escherichia coli [2]): 16 mm
selectivity ratio [3]: 2.86
Ratio IC50 [4]: 4.283
IC50 (MCF7 [6]): 16.9 nM
diameter of the inhibition zone (DIZ) (Pseudomonas aeruginosa): 16 mm
diameter of the inhibition zone (DIZ) (Staphylococcus aureus [8]): inactive
diameter of the inhibition zone (DIZ) (Candida albicans [9]): inactive
IC50 (NFS-60): 11.3 nM
IC50 (WI-38): 48.4 nM
EC100 (WI-38): 0.0355 µM
selectivity ratio [10]: 2.73

MIC (Candida albicans [1]): inactive
MIC (Staphylococcus aureus [5]): inactive
MIC (Escherichia coli [7]): 3530 µM (≈ 1020 µg/mL)
Structure (SMILES): O=C1OC2(CCCCC2)C(=O)N1c1ccc([N+](=O)[O-])cc1
IC50 (HepG2): 9.4 nM
diameter of the inhibition zone (DIZ) (Enterococcus faecalis): inactive
diameter of the inhibition zone (DIZ) (Escherichia coli [2]): 15 mm
selectivity ratio [3]: 5.38
Ratio IC50 [4]: 3.897
Ratio IC50 (MCF7 [11]): 2 - 4
IC50 (MCF7 [6]): 6.5 nM
diameter of the inhibition zone (DIZ) (Pseudomonas aeruginosa): 15 mm
diameter of the inhibition zone (DIZ) (Staphylococcus aureus [8]): inactive
diameter of the inhibition zone (DIZ) (Candida albicans [9]): inactive
IC50 (NFS-60): 8.98 nM
IC50 (WI-38): 35 nM
EC100 (WI-38): 0.006 µM
selectivity ratio [10]: 3.72

MIC (Candida albicans [1]): inactive
MIC (Staphylococcus aureus [5]): inactive
MIC (Escherichia coli [7]): 1270 µM (≈ 512 µg/mL)
Structure (SMILES): O=C(OC1(C(=O)Nc2ccc([N+](=O)[O-])cc2)CCCCC1)c1ccc(Cl)cc1
IC50 (HepG2): 21.8 nM
diameter of the inhibition zone (DIZ) (Enterococcus faecalis): 13 mm
diameter of the inhibition zone (DIZ) (Escherichia coli [2]): 14 mm
selectivity ratio [3]: 23.7
Ratio IC50 [4]: 34.466
IC50 (MCF7 [6]): 15 nM
diameter of the inhibition zone (DIZ) (Pseudomonas aeruginosa): 16 mm
diameter of the inhibition zone (DIZ) (Staphylococcus aureus [8]): inactive
diameter of the inhibition zone (DIZ) (Candida albicans [9]): inactive
IC50 (NFS-60): 10.3 nM
IC50 (WI-38): 355 nM
EC100 (WI-38): 0.1128 µM
selectivity ratio [10]: 16.3

— ChEMBL document CHEMBL4390662, “Design, synthesis and biological evaluation of novel α-acyloxy carboxamides via Passerini reaction as caspase 3/7 activators” (Eur J Med Chem, 2019)
